Laboratory results: ChEMBL document CHEMBL1124637, “Synthesis and antiviral activity of several 2,5'-anhydro analogues of 3'-azido-3'-deoxythymidine, 3'-azido-2',3'-dideoxyuridine, 3'-azido-2',3'-dideoxy-5-halouridines, and 3'-deoxythymidine against human immunodeficiency virus and Rauscher-murine leukemia virus” (J Med Chem, 1989)
pIC50: −log10 of the molar value.

Columns and labels:
CCRF-CEM [1] = assay: Concentration of compound required to inhibit 50% of viral replication of human immunodeficiency virus in CEM-F cells; type: functional, cell-based
[2] = system: Rauscher murine leukemia virus; assay: Concentration of compound required to inhibit 50% of viral replication of Rauscher-Murine leukemia virus; type: functional, organism-based
CCRF-CEM [3] = assay: Concentration of compound required to inhibit 50% of host cell replication of human immunodeficiency virus in CEM-F cells; type: functional
[4] = Ratio of TICD50 to that of IC50 of human immunodeficiency virus (HIV-1); type: functional; set-up: reference not given here
[5] = Ratio of TICD50 to that of IC50 of Rauscher-Murine leukemia virus (R-MuLv); type: functional; set-up: reference not given here
[6] = system: Rauscher murine leukemia virus; assay: Concentration of compound required to inhibit 50% of host cell replication of Rauscher-Murine leukemia virus; type: functional
[7] = Metabolic stability (Half life) at pH-2.0 was evaluated; type: ADME
Summary of the method: (§1)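 Chemical (non-enzymatic) stability. Each compound at 2 mg/mL was incubated in 0.01 N HCl (pH 2.0) at 37 °C. Aliquots taken at various times were run on reverse-phase C-18 HPLC with a linear 0–30% CH3CN gradient into 0.01 M ammonium acetate (pH 5.5) over 30 min, with UV detection at 254 nm. Remaining anhydro compound, released parent nucleoside and pyrimidine base were quantified, and the half-life was derived.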

[8] = Metabolic stability (Half life)of the compound at pH-7.4 was evaluated; type: ADME
Summary of the method: (§2)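 Compound at 2 mg/mL held at 37 °C in phosphate-buffered saline, pH 7.4, with no enzymes present. At various times, aliquots were analysed by reverse-phase C-18 HPLC with a linear 0–30% CH3CN gradient into 0.01 M ammonium acetate (pH 5.5) over 30 min, monitored by UV at 254 nm. Intact anhydro compound, generated parent nucleoside and pyrimidine base were measured, and the half-life was derived.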

[9] = Metabolic stability (Half life) at pH-7.4 was evaluated; type: ADME; summary of the method: as §2
[10] = Metabolic stability (Half life)of the compound at pH-2.0 was evaluated; type: ADME; conditions: read-out: T1/2 h/; summary of the method: as §1
[11] = system: Rauscher murine leukemia virus; assay: Cytotoxic concentration of compound required to inhibit 50% of host cell replication of Rauscher-Murine leukemia virus; type: functional

| SMILES | pIC50 (CCRF-CEM [1]) | pIC50 [2] | CC50 (50% host cell growth inhibition) (CCRF-CEM [3]) [µM] | Ratio [4] | Ratio [5] | TCID50 [6] [µM] | TCID50 (CCRF-CEM [3]) [µM] | half-life [7] [h] | half-life [8] [h] | half-life ([7]; read-out: T1/2 h/) [h] | half-life [9] [h] | half-life [10] [h] | TCID50 [11] [µM] |
| --- | --- | --- | --- | --- | --- | --- | --- | --- | --- | --- | --- | --- | --- |
| [N-]=[N+]=N[C@H]1C[C@H]2O[C@@H]1COC1NC(=O)C(I)=CN12 (stereo partly specified) | 4.57 | 4.75 | 194 | 7 | 16 | >277 | – | – | – | – | – | – | – |
| [N-]=[N+]=N[C@H]1C[C@H](n2ccc(=O)[nH]c2=O)O[C@@H]1CO [NAVURIDINE] | 5.56 | 3.86 | – | 60 | 3 | >395 | 166 | – | – | – | – | – | – |
| CC1=CN([C@H]2C[C@H](N=[N+]=[N-])[C@@H](CO)O2)C(N)NC1=O (stereo partly specified) | 4.92 | 3.94 | 470 | 39 | 3 | >376 | – | 2.33 | > 168 | – | – | – | – |
| Cc1cn([C@H]2CC[C@@H](CO)O2)c(=O)[nH]c1=O | 6.42 | < 3.35 | – | 631 | 1 | >442 | – | – | – | – | – | – | – |
| CC1=CN2C(NC1=O)OC[C@H]1O[C@@H]2C[C@@H]1N=[N+]=[N-] (stereo partly specified) | 6.25 | 6.57 | >100 | 179 | 1481 | >400 | – | – | – | 0.492 | > 75 | – | – |
| [N-]=[N+]=N[C@H]1C[C@H](n2cc(I)c(=O)[nH]c2=O)O[C@@H]1CO | 4.90 | 6.68 | 153 | 12 | 1257 | >264 | – | – | – | – | – | – | – |
| [N-]=[N+]=N[C@H]1C[C@H]2O[C@@H]1COC1NC(=O)C(Br)=CN12 (stereo partly specified) | 4.55 | 4.79 | 168 | 6 | 20 | >319 | – | 0.238 | – | – | 60.5 | – | – |
| [N-]=[N+]=N[C@H]1C[C@H]2O[C@@H]1COC1NC(=O)C=CN12 (stereo partly specified) | 5.31 | – | >100 | 20 | – | – | – | – | – | – | 120 | 0.188 | – |
| CC1=CN2C(NC1=O)OC[C@@H]1CC[C@H]2O1 (stereo partly specified) | 4.32 | < 3.32 | 346 | 7 | 1 | – | – | 0.00381 | 84.3 | – | – | – | >480 |
| [N-]=[N+]=N[C@H]1C[C@H](n2cc(Br)c(=O)[nH]c2=O)O[C@@H]1CO | 5.06 | 6.64 | 127 | 15 | 1309 | >301 | – | – | – | – | – | – | – |
| Cc1cn([C@H]2C[C@H](N=[N+]=[N-])[C@@H](CO)O2)c(=O)[nH]c1=O [ZIDOVUDINE] | 7.00 | 7.64 | – | 290 | 17391 | >400 | – | – | – | – | – | – | – |
